Measured values as given in ChEMBL document CHEMBL4184102, “Small molecule SUMOylation activators are novel neuroprotective agents” (Bioorg Med Chem Lett, 2018).

What was measured:
[1] = target: SUMO-activating enzyme (Homo sapiens) (UniProt Q9UBE0+Q9UBT2); test: Induction of SUMO-E1/E2 (unknown origin) mediated sumoylation of His-RanGap-1 after 30 mins by HTRF assay relative to control; type: protein-complex assay; design: concentration or dose not given beside the values
[2] = Cytoprotective activity in BGMK cells assessed as reduction in thapsigargin-induced ER stress-mediated cell death by measuring cell viability at 10 uM preincubated for 2 hrs followed by thapsigargin addition measured after 24 hrs by CCK8 assay relative to control; type: cell-based; conditions: Chlorocebus aethiops, read-out: Activity
Summary of the method: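 BGMK cells subcultured at 1.2×10^4 cells/ml, pretreated with compound 2 h, then thapsigargin 0.15 μM (150 nM) added for 24 h. Cells then washed, fed fresh complete DMEM plus CCK-8 reagent, incubated 2 h, absorbance read as viability. Salubrinal included as positive control; data as mean ± SEM.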

[3] = (§1) Cytoprotective activity in rat CSM14.1 cells assessed as reduction in thapsigargin-induced ER stress-mediated cell death preincubated for 2 hrs followed by thapsigargin addition measured after 20 hrs by ATPlite assay; type: functional, cell-based
Summary of the method: (§2)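 Rat striatal neuroprogenitor CSM14.1 cells were trypsinized, plated in 96-well plates and held overnight at 32 °C. Cells were pretreated with compound for 2 h, then given thapsigargin in DMEM (15 μM final) for another 20 h. Viability was read as cellular ATP content. Thapsigargin without compound served as the 100% death reference and DMSO without thapsigargin as the 100% viability reference. Dose-response data are given as mean ± SEM.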

Rattus norvegicus = organism: Rattus norvegicus; test: as §1; type: functional, cell-based; summary of the method: as §2

Structure (SMILES) | Activity [1] | viability at 10 µM [2] | EC50 [3] | Activity (Rattus norvegicus)
O=C(Nc1nc(-c2ccccn2)cs1)c1ccc(Cl)s1 | 25% | 45.3% | – | –
Cc1ccc2sc(NNC(=O)c3cc(=O)c4ccccc4o3)nc2c1C | 38% | 54.9% | 1.2 to 9.8 µM | Dose-dependent effect
Cc1ccc(S(=O)(=O)Nc2cccc3cccnc23)cc1 | 29% | 52% | – | –
O=C(Nc1nc(-c2ccccn2)cs1)c1ccc2c(c1)OCCO2 | 20% | 54.9% | – | –
O=S(=O)(Nc1cccc2cccnc12)c1ccc(S(=O)(=O)N2CCCC2)cc1 | 43% | 62.4% | 1.2 to 9.8 µM | Dose-dependent effect
COc1cccc2sc(NNC(=O)C3COc4ccccc4O3)nc12 (centres undefined) | 17% | 38.4% | – | –
O=C(Nc1nc(-c2ccccn2)cs1)C1COc2ccccc2O1 (centres undefined) | 53% | 81.4% | 1.2 to 9.8 µM | Dose-dependent effect
O=S(=O)(Nc1cccc2cccnc12)c1ccccc1 | 25% | 35.2% | – | –
Cc1cc(C)c2nc(NNC(=O)c3cc(=O)c4ccccc4o3)sc2c1 | 33% | 60.3% | – | –
CC(=O)Nc1ccc(S(=O)(=O)Nc2cccc3cccnc23)cc1 | 28% | 53.7% | – | –
O=C(Nc1nc(-c2ccccn2)cs1)c1ccc(Br)s1 | 37% | 83.3% | – | –
O=C(/C=C/c1ccccc1)NC(NC(=S)Nc1cccc2cccnc12)C(Cl)(Cl)Cl (centres undefined) [SALUBRINAL] | – | 47.2% | – | –
